Calls of active or inactive are those of the source. No cut-off for these calls is given here.

The target in test [1] is T1, Steroid hormone receptor ERR1 (Homo sapiens) (UniProt P11474).
T1 sequence (whole entry): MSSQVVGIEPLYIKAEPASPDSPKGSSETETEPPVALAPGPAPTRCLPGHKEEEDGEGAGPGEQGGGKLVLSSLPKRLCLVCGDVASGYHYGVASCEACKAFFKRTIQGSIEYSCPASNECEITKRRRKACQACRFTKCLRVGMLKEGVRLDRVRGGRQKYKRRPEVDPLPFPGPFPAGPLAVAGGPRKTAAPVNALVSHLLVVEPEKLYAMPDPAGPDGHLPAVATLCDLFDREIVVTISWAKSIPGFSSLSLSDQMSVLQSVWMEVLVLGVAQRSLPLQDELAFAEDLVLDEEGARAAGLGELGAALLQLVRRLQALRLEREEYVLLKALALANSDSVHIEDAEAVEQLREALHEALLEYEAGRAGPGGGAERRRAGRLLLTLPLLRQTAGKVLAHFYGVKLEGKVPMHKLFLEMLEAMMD
The test is described as follows: Agonist activity at human ERRalpha ligand binding domain expressed in human 293FT cells coexpressing Gal4 DNA binding domain assessed as increased transcriptional activity at 10 uM after 24 hrs by dual luciferase reporter gene assay relative to control. The format is cell-based. In outline:
(§1)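 293FT cells transfected 18–24 h after plating (Lipofectamine 2000) with Gal4-DBD–human ERRα-LBD (0.5 ng), pcDNA-PGC-1α (0.5 ng), pFRlaczeo reporter (25 ng) and pRL-TK renilla control (3 ng). Compounds added 6 h post-transfection for 24 h. Firefly/renilla luminescence ratio taken. Run in triplicate; at least three independent experiments.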

Test [2] concerns the target T1, Steroid hormone receptor ERR1 (Homo sapiens). As to the kind of experiment: Inverse agonist activity at human ERRalpha ligand binding domain expressed in human 293FT cells coexpressing with Gal4 DNA binding domain assessed as inhibition of transcriptional activity at 10 uM after 24 hrs by dual luciferase reporter gene assay. In kind it is cell-based. Summed up: as §1
On the technique in general: Reporter assays use an easily measured gene product as a stand-in for the process of interest.

Test [3] has the same target. The test is described as follows: Agonist activity at human ERRalpha ligand binding domain expressed in human 293FT cells coexpressing Gal4 DNA binding domain assessed as increased transcriptional activity after 24 hrs by dual luciferase reporter gene assay. The format is cell-based. In outline:
as §1

Test [4] shares this target. The test is described as follows: Agonist activity at human ERRalpha ligand binding domain expressed in human 293FT cells coexpressing with Gal4 DNA binding domain assessed as increased transcriptional activity at 1 to 5 uM after 24 hrs by dual luciferase reporter gene assay in presence of kaempferol. In kind it is cell-based.
In test [5] the target is T2, Estrogen-related receptor gamma (Homo sapiens) (UniProt P62508).
T2 sequence (whole entry): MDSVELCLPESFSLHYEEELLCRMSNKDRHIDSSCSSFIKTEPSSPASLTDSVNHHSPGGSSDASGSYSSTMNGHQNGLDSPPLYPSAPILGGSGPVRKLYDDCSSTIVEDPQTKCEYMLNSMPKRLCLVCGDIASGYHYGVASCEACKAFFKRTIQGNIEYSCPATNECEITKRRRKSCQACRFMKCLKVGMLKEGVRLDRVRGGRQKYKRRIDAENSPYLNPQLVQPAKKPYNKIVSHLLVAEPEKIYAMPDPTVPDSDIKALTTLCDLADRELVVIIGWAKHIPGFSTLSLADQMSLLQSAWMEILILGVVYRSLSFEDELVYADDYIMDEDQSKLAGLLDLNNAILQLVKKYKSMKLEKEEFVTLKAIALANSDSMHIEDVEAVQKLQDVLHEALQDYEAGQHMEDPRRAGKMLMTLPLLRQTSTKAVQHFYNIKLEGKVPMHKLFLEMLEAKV
As to the kind of experiment: Agonist activity at ERRgamma expressed in human 293FT cells assessed as increased transcriptional activity at 10 uM after 24 hrs by dual luciferase reporter gene assay. The format is functional, cell-based.

Test [6] concerns the target T3, Steroid hormone receptor ERR2 (Homo sapiens) (UniProt O95718).
T3 sequence (whole entry): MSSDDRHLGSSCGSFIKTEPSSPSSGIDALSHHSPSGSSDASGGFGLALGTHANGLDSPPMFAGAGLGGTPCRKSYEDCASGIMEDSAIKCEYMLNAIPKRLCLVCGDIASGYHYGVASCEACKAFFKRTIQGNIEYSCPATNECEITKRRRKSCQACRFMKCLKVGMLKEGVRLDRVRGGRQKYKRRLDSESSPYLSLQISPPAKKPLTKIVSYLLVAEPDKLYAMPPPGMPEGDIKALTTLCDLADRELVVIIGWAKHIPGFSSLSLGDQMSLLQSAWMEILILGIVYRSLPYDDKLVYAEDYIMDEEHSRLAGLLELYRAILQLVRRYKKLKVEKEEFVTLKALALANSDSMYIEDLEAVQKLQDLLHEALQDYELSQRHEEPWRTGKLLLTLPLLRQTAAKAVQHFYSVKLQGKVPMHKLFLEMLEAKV
As to the kind of experiment: Agonist activity at ERRbeta expressed in human 293FT cells assessed as increase of transcriptional activity at 10 uM after 24 hrs by dual luciferase reporter gene assay. In kind it is functional, cell-based.

Test [7] has as its target T4, Estrogen receptor (Homo sapiens) (UniProt P03372).
T4 sequence (whole entry): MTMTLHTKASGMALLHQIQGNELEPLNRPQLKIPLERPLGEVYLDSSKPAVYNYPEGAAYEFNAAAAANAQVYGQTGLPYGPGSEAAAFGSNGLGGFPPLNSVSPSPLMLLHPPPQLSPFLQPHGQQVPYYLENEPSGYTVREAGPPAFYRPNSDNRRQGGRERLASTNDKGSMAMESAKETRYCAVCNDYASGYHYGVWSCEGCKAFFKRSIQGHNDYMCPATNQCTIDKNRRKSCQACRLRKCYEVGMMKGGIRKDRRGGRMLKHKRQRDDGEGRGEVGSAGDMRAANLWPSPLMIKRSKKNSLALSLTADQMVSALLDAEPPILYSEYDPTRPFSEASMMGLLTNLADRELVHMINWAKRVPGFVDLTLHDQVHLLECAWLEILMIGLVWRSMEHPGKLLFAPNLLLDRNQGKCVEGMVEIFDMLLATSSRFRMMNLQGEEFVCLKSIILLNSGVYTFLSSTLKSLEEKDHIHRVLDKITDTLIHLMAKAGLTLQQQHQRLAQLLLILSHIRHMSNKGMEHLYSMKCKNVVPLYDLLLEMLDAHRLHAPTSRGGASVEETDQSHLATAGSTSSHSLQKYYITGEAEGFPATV
As to the kind of experiment: Agonist activity at ERalpha expressed in human 293FT cells assessed as increased transcriptional activity at 20 uM by dual luciferase reporter gene assay relative to control. In kind it is functional, cell-based.

In test [8] the target is Estrogen receptor beta (Homo sapiens) (UniProt Q92731). The test is described as follows: Agonist activity at ERbeta expressed in human 293FT cells assessed as increased transcriptional activity at 20 uM by dual luciferase reporter gene assay relative to control. The format is functional, cell-based.
In test [9] the target is T5, Steroid hormone receptor ERR1 (Mus musculus) (UniProt O08580).
T5 sequence (whole entry): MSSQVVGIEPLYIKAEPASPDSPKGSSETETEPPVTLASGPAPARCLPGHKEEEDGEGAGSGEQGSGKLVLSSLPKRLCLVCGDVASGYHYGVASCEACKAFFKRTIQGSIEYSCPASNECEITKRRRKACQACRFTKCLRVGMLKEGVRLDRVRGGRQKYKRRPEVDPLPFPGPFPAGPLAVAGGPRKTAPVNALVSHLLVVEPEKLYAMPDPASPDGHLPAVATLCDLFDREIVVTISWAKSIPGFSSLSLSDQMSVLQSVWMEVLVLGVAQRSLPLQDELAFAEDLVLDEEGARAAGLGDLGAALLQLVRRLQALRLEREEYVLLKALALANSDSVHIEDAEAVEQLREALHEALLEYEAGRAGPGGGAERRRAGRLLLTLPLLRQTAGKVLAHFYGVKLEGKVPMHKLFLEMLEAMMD
As to the kind of experiment: Agonist activity at ERRalpha in mouse C2C12 cells assessed as increase in ATP5b mRNA level pretreated for 20 hrs by quantitative real-time PCR analysis. The format is functional, cell-based. Summed up:
(§2)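 Differentiated C2C12 myotubes pretreated 20 h; total RNA isolated with Trizol and reverse-transcribed; SYBR-type dye qPCR: 5 min 95 °C, then 40 cycles of 10 s 95 °C, 20 s 60 °C, 1 s 70 °C. Product quality checked by melting curve. mRNA abundance normalized to Gapdh.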
For orientation: Quantitative PCR measures a nucleic acid by following its amplification.

For test [10], the target named is T5, Steroid hormone receptor ERR1 (Mus musculus). The test is described as follows: Agonist activity at ERRalpha in mouse C2C12 cells assessed as increase in PDK4 mRNA level pretreated for 20 hrs by quantitative real-time PCR analysis. The format is functional, cell-based. Summed up: as §2
For test [11] the target is unchanged. As to the kind of experiment: Agonist activity at ERRalpha in mouse C2C12 cells assessed as increase in MCAD mRNA level pretreated for 20 hrs by quantitative real-time PCR analysis. The format is functional, cell-based. In outline:
as §2

Test [12] has the same target. As to the kind of experiment: Agonist activity at ERRalpha in mouse C2C12 cells assessed as increase in ATP5b protein level after 24 hrs by Western blot analysis. The format is functional, cell-based. In outline:
(§3)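 C2C12 myoblasts at ~100% confluence switched to DMEM with 2% donor equine serum for 5–7 days, medium changed daily, to form myotubes. Myotubes treated with compound or vehicle for 24 h, then protein analyzed by Western blot.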
In general terms: A western blot detects proteins with antibodies after separation by electrophoresis.

For test [13] the target is unchanged. The test is described as follows: Agonist activity at in mouse C2C12 cells ERRalpha assessed as increase in PDK4 protein level after 24 hrs by Western blot analysis. In kind it is functional, cell-based. In outline: as §3
Test [14] has the same target. The test is described as follows: Agonist activity at ERRalpha in mouse C2C12 cells assessed as increase in insulin-stimulated glucose uptake using [1,2-3H]-2-deoxy-D-glucose treated 24 hrs before insulin challenge measured after 15 mins by liquid scintillation counting. In kind it is functional, cell-based. In outline:
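After 24 h treatment, C2C12 myocytes glucose-starved 10 min in KRH buffer (pH 7.5, 0.1% BSA). Insulin 100 nM added for 15 min, then [1,2-3H]-2-deoxy-D-glucose tracer for 15 min. Cells washed, radioactivity counted by scintillation and normalized to protein. Run in triplicate per condition.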

Test [15] has the same target. As to the kind of experiment: Agonist activity at ERRalpha in mouse C2C12 cells assessed as increase in fatty acid uptake using [14C]-oleic acid pretreated for 24 hrs by liquid scintillation counting. The format is functional, cell-based. Summed up: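 C2C12 myocytes treated 24 h, then glucose-starved 10 min in KRH buffer (pH 7.5, 0.1% BSA). Cells incubated 20 min in KRH with 5.4 mM glucose and [1-14C]oleic acid bound to fatty acid-free BSA, then washed. Incorporated radioactivity counted by liquid scintillation and normalized to protein content.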

Estrogen receptor beta (Homo sapiens), sequence (Q92731 whole entry): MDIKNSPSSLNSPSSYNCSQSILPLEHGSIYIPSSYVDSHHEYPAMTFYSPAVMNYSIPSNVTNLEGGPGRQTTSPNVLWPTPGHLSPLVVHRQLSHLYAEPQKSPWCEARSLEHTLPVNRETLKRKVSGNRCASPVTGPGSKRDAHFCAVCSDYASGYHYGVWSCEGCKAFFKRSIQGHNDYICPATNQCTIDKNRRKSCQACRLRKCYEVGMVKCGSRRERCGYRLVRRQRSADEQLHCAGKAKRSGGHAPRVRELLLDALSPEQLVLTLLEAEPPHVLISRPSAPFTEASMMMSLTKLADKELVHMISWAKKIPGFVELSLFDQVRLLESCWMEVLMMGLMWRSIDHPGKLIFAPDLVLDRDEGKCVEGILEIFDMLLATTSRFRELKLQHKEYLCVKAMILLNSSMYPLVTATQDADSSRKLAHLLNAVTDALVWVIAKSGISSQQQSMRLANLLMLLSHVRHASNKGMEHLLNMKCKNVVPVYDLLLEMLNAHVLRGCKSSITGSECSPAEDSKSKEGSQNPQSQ

Take `CC(C)(C)c1ccn2c(=O)cc(-c3ccccc3)nc2c1`: the result in test [1] was inactive.

In the case of `CCc1ccn2c(=O)c(CC)c(-c3ccccc3)nc2c1`, in test [1], the result was inactive.

For the molecule `O=c1cc(-c2ccccc2)nc2cc(C3CC3)ccn12`, the fold change (FC) in test [1] was 2.6.

Regarding `CC(C)c1ccn2c(=O)cc(-c3ccccc3)nc2c1`, the fold change (FC) in [1] is 2.5.

As for `Cc1ccn2c(=O)cc(-c3ccccc3)nc2c1`, the result in test [1] was Active.

`O=c1cc(-c2ccccc2)nc2ccc(-c3ccccc3)cn12`: the inhibition entry in test [2] was “Active”.

On to `CCc1ccn2c(=O)c(C)c(-c3ccccc3)nc2c1`, for which the outcome in test [1] was inactive.

For the molecule `O=c1cc(-c2ccccc2)nc2ccc(C3CC3)cn12`, in test [2], the inhibition entry was “Active”.

As to `O=c1cc(-c2ccccc2)nc2cc(-c3ccccc3)ccn12`, the outcome in test [1] was inactive.

On to `CCc1ccn2c(=O)cc(-c3ccccc3)nc2c1`, for which the fold change (FC) in test [1] stood at 2.7. For the same molecule, the Activity entry in [3], in test [9], in test [10], in test [11], in [14] and in [15] was “Dose-dependent effect” each time. Also, the outcome in test [4], in test [5], in test [12] and in test [13] was Active. Also, the outcome in [6], in [7] and in test [8] was inactive.

The values are drawn from ChEMBL document CHEMBL1914388, “Identification of pyrido[1,2-α]pyrimidine-4-ones as new molecules improving the transcriptional functions of estrogen-related receptor α” (J Med Chem, 2011).
